Experimental data reported in ChEMBL document CHEMBL1255383, “Reduced histone deacetylase 7 activity restores function to misfolded CFTR in cystic fibrosis” (Nat Chem Biol, 2010).
Calls of active or inactive are those of the source. No cut-off for these calls is given here.

How the values were obtained:
[1] = In vivo inhibition of HDAC; format: organism-based
BHK = assay: Inhibition of HDAC expressed in hamster BHK cell line assessed as increase in plasma membrane Fdelta508 CFTR protein at 5 uM by immunofluorescence method; format: cell-based
Method in brief: (§1)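 Surface ΔF508extope is labelled with HA.11 antibody under non-permeabilizing conditions.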

[2] = target: Cystic fibrosis transmembrane conductance regulator (Homo sapiens) (UniProt P13569); assay: Inhibition of CFTR transcription assessed as decrease of CFTR protein level at 50 uM by immunoblot method
Chain of Cystic fibrosis transmembrane conductance regulator (Homo sapiens) (P13569 whole entry, looked up): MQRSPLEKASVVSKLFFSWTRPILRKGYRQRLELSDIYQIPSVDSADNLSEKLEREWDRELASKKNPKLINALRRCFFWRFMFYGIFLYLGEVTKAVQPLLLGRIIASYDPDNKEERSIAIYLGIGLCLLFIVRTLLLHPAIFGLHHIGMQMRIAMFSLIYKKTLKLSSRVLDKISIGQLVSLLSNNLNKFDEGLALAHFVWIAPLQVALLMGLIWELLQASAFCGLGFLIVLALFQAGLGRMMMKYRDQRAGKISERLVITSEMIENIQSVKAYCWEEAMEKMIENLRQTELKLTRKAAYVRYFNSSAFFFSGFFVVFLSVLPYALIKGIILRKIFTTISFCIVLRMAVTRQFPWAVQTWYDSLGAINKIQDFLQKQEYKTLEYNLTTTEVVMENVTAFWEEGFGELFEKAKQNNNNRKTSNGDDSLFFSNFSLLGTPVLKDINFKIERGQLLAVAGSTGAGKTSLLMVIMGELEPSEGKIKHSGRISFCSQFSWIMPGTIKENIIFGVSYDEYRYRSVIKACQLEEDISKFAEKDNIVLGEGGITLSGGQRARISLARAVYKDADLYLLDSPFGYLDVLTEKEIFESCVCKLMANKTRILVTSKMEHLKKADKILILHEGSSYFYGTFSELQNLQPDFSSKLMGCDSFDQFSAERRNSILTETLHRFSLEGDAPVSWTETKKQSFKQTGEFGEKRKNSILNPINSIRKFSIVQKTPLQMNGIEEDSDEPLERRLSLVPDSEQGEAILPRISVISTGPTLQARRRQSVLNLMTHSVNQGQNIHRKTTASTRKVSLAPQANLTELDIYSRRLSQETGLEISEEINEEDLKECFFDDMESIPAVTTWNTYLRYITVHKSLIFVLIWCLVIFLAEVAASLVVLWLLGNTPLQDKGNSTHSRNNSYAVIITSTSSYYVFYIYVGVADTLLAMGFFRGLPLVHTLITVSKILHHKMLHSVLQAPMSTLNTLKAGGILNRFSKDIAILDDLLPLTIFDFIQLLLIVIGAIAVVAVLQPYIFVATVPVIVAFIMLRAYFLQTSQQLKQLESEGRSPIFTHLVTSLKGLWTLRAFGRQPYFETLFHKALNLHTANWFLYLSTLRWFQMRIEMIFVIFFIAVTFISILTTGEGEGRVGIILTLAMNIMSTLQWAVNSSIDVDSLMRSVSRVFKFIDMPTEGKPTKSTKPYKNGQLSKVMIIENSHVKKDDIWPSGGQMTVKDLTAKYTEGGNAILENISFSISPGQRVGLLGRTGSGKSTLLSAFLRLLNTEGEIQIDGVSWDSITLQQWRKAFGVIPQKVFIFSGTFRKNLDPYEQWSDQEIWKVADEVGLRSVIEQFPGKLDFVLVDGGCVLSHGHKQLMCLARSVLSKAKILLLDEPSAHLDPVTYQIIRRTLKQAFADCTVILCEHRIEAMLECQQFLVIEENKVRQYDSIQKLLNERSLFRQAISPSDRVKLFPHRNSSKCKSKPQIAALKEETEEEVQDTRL

[3] = target: T1, Histone deacetylase 7 (Homo sapiens) (UniProt Q8WUI4); assay: Inhibition of HDAC7 in Fdelta508 CFTR-expressing human CFBE41o- monolayers assessed as increase in short circuit currents at 10 uM
T1 sequence (whole entry): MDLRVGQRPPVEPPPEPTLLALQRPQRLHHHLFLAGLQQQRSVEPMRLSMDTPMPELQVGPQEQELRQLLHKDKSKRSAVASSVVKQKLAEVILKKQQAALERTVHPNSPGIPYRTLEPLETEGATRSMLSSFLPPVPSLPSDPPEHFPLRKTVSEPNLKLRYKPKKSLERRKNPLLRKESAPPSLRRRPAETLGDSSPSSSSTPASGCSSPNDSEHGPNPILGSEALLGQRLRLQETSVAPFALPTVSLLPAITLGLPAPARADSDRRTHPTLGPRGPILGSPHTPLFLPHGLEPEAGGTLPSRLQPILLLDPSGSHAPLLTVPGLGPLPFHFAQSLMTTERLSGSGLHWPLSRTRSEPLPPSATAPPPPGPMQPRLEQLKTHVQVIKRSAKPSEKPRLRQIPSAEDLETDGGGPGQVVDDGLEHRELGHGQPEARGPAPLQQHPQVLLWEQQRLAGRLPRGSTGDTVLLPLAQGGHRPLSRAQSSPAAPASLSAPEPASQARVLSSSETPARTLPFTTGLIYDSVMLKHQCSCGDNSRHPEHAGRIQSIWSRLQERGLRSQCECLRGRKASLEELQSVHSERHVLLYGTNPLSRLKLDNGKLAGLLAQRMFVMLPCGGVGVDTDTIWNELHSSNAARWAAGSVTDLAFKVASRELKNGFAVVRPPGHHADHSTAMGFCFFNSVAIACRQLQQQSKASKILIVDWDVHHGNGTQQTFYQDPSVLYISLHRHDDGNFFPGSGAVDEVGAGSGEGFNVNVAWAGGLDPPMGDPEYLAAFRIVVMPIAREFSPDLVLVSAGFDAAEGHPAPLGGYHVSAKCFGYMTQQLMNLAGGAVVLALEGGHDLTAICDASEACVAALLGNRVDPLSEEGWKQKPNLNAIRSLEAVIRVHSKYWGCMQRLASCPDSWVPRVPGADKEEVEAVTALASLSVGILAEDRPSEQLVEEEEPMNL
Method in brief: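 CFBE41o- cells stably expressing ΔF508 CFTR are cultured on permeable supports and mounted for short-circuit current (Isc) measurement.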

[4] = target: T1, Histone deacetylase 7 (Homo sapiens); assay: Inhibition of HDAC7 expressed in hamster BHK cell line assessed as increase in plasma membrane Fdelta508 CFTR protein at 1 uM by immunofluorescence method; format: cell-based; method in brief: as §1
[5] = target: T1, Histone deacetylase 7 (Homo sapiens); assay: Inhibition of HDAC7 in human CFBE41o- cell line assessed as correction of mutant Fdelta508 CFTR trafficking to cell surface as glycoform at 1 uM by Immunoblot analysis
Method in brief: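 CFBE41o- ΔF508 cells in α-MEM/10% FBS/2mM L-glutamine/puromycin are dosed at 1 μM every 24 h, chronically for up to 8 days, against DMSO. Lysates are made in Tris-HCl/NaCl/1% Triton X-100. 15μg protein is run on 8% SDS-PAGE and probed with M3A7 by chemiluminescence. Band B (ER) and band C (post-Golgi) are quantified, and the C/B ratio is calculated.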

[6] = target: T1, Histone deacetylase 7 (Homo sapiens); assay: Inhibition of HDAC7 in wild-type CFTR expressing human primary lung cells assessed as forskolin-stimulated Fdelta508 CFTR channel activity at 10 uM after 24 hrs relative to control; format: cell-based; details: in the assay text read “Fdelta508 CFTR homozygous” for “wild-type CFTR expressing”
Method in brief: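 Primary ΔF/ΔF human bronchial epithelial cells on permeable supports receive acute treatment, 10 μM for 24 h. The result is expressed relative to control.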

[7] = target: T1, Histone deacetylase 7 (Homo sapiens); assay: Inhibition of HDAC7 in wild-type CFTR expressing human primary lung cells assessed as induction of short circuit currents at 1 uM for 4, 6, and 8 days relative to control; format: cell-based
[8] = target: T1, Histone deacetylase 7 (Homo sapiens); assay: Inhibition of HDAC7 in human homozygous Fdelta508 primary bronchial epithelial cells assessed as induction of short circuit currents at 1 uM for 4, 6, and 8 days relative to control; format: cell-based; details: Epithelial cell
Method in brief: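 Primary bronchial epithelial cells homozygous for ΔF508 from patients are grown on permeable supports. They are exposed to 1 μM for 4, 6 and 8 days against DMSO controls. ΔIsc is measured in Ussing chambers in μA/cm2, and is also compared with wild-type level.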

| SMILES | IC50 [1] | inhibition [2] | Activity [6] | also measured |
| --- | --- | --- | --- | --- |
| Nc1ccccc1NC(=O)c1ccc(CNC(=O)OCc2cccnc2)cc1 [ENTINOSTAT] | 5000 nM | Active |  | inhibition (BHK): Active |
| O=C(CCCCCCC(=O)Nc1ccccc1)NO |  | Active |  |  |
| CC(/C=C/C(=O)NO)=C\[C@@H](C)C(=O)c1ccc(N(C)C)cc1 [TRICHOSTATIN] | 100 nM | Active |  |  |
| O=C(CCCCCN1C(=O)c2cccc3cccc(c23)C1=O)NO | 1000 nM | Active |  | inhibition [3]: Active; inhibition [4]: Active; inhibition [5]: Active |
| O=c1c(-c2ccc(O)cc2)coc2cc(O)cc(O)c12 |  |  | 3.7 uA.cm'-2 |  |
| C=C[C@@]1(C)CC(=O)[C@]2(O)[C@@]3(C)[C@@H](O)CCC(C)(C)[C@@H]3[C@H](O)[C@H](OC(C)=O)[C@@]2(C)O1 |  |  | 3.7 uA.cm'-2 | Activity [7]: 23.1 uA.cm'-2; Activity [8]: 6.5 uA.cm'-2 |
